Measurements pooled from the literature.
Target: Casein kinase I isoform epsilon (CSNK1E, Homo sapiens, UniProt P49674)

O=C1NC(=O)c2cc(Nc3ccc(F)cc3)c(Nc3ccc(F)cc3)cc21  remaining activity (enzyme activity, inhibitor; 0.5 µM): 98%
O=C(Nc1cnn(-c2csc(C(=O)NC3COC3)c2)c1)Nc1c(F)cccc1Cl  remaining activity (enzyme activity, inhibitor; 5 µM): 88.6%
O=C(NS(=O)(=O)c1ccc(NCC2CCOCC2)c([N+](=O)[O-])c1)c1ccc(N2CCN(Cc3ccc(C(F)(F)F)cc3-c3ccc(Cl)cc3)CC2)cc1Oc1cnc2[nH]ccc2c1  remaining binding (cell-free assay, competition with immobilised ligand; 1 µM): 95%
CCN1/C(=C/C(C)=O)Sc2ccc(OC)cc21  remaining activity (enzyme activity; 0.5 µM): 60.1%
O=C(Nc1cccnn1)N1CC(C/C=C/c2cncc(Oc3ccc(C(F)(F)F)cn3)n2)C1  remaining binding (cell-free assay, competition with immobilised ligand; 1 µM): 100%
COc1cc2c(N3CCN(C(=O)Nc4ccc(OC(C)C)cc4)CC3)ncnc2cc1OCCCN1CCCCC1  remaining signal (cell-free assay; 0.5 µM): 99.1%
Cn1c2c(c3ccc(Cl)c(Cl)c31)C(C#N)C(C)(C)NC2=O (centres unmarked)  ΔTm (thermal stability, DSF; 10 µM): 1.3 °C
Cc1sc(C(=O)NC2COC2)cc1-n1cc(NC(=O)Nc2c(F)cccc2Cl)cn1  remaining activity (enzyme activity, inhibitor; 10 µM): 97.9%
O=C1Nc2ccc(Cl)cc2C1=Cc1cc(Cl)c(O)c(Cl)c1  remaining activity (enzyme activity; 0.5 µM): 66.6%
CC1(C)NC(=O)c2[nH]c3c(Cl)c(Cl)ccc3c2C1C#N (centres unmarked)  ΔTm (thermal stability, DSF; 10 µM): 1.8 °C
CN(C)CC#Cc1ccc(OCCCc2sc(N3CCc4cccc(C(=O)Nc5nc6ccccc6s5)c4C3)nc2C(=O)O)c(F)c1  remaining binding (cell-free assay, competition with immobilised ligand; 1 µM): 86%
Cc1ccc(C(=O)Nc2ccc(CN3CCN(C)CC3)c(C(F)(F)F)c2)cc1C#Cc1cnc2cccnn12  remaining activity (enzyme activity, inhibitor; 23.5 nM): 88%
CC(C)(C)c1nc2c(s1)c1nc(N)ncc1c1ccc(NS(=O)(=O)c3c(F)cccc3F)c(F)c12  remaining activity (enzyme activity, inhibitor, radiometric; 1 µM): 84%
CC1=C(C#N)C(c2ccc3c(c2)c(NC(=O)c2ccccc2C)nn3C)C(C#N)=C(C)N1  remaining binding (cell-free assay, competition with immobilised ligand; 1 µM): 100%
COc1cc2ncnc(Nc3ccc(F)c(Cl)c3)c2cc1OCCCN1CCOCC1  remaining activity (enzyme activity; 0.5 µM): 106%
CCCCN(CCCC)C(=O)CN1C[C@H](c2cc(OC)c3c(c2)OCO3)[C@@H](C(=O)O)[C@@H]1CC(C)(C)CCC  remaining binding (cell-free assay, competition with immobilised ligand; 1 µM): 100%
CCCS(=O)(=O)Nc1ccc(F)c(C(=O)c2c[nH]c3ncc(-c4ccc(Cl)cc4)cc23)c1F  inhibition (enzyme activity, inhibitor; 1 µM): < 10%
CNCc1ccccc1-c1csc([C@H](C)Nc2nc(C)nc3cc(OC)c(OC)cc23)c1  remaining binding (cell-free assay, competition with immobilised ligand; 1 µM): 91%
COc1cc2ncnc(Nc3ccc(Oc4ccccc4)c(C)c3C)c2cc1OC  inhibition (enzyme activity, inhibitor; 1 µM): 0%
Cn1c2c(Cl)c(Cl)ccc2c2cc(N)[nH]c(=O)c21  ΔTm (thermal stability, DSF; 10 µM): 0.5 °C
CC(C)(O)[C@H]1CC[C@H](Nc2ccc3ncc(-c4cccc(C(F)(F)F)c4)n3n2)CC1  remaining activity (enzyme activity, inhibitor; 1 µM): 78.5%
CCOC(=O)c1cc2cc(-c3cc(C(=O)NCc4ccc(C(=O)O)cc4)nn3C)ccc2[nH]1  remaining binding (cell-free assay, competition with immobilised ligand; 0.1 µM): 100%
Nc1nc(Nc2ccc(S(N)(=O)=O)cc2)nn1C(=O)c1c(F)cccc1F  remaining signal (cell-free assay; 0.5 µM): 96.9%
